Data from ChEMBL document CHEMBL1147407, “The design and synthesis of novel inhibitors of NADH:ubiquinone oxidoreductase” (Bioorg Med Chem Lett, 2004).

Experiments:
[1] = system: Tetranychus urticae; assay: Acaricidal activity of a compound (300 p.p.m.) was evaluated against Tetranychus urticae infected on bean plants; format: functional
[2] = Inhibition of NADH:ubiquinone oxidoreductase from house fly (Musca domestica) flight muscles; format: tissue-based, Muscle tissue
Method in brief: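 House fly flight-muscle complex I. Activity was measured as NADH oxidation, followed photometrically at 340 nm, with n-decylubiquinone as the electron acceptor.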

IC50 [2] [nM]	Structure (SMILES)	Activity [1] [%]
500	CC(C)(C)c1ccc(CSc2cc(=O)c3ccccc3o2)cc1	0
10	Cc1c(SCCc2ccc(C(C)(C)C)cc2)oc2ccccc2c1=O	80
6	CC(C)(C)c1ccc(CSc2oc3ccccc3c(=O)c2Cl)cc1	50
> 200	CCc1c(SCc2ccc(C(C)(C)C)cc2)oc2ccccc2c1=O	0
200	Cc1c(NCCc2ccc(C(C)(C)C)cc2)oc2ccccc2c1=O	0
160	Cc1c(S(=O)(=O)Cc2ccc(C(C)(C)C)cc2)oc2ccccc2c1=O	0
8	Cc1c(SCc2ccc(C(C)(C)C)cc2)oc2ccccc2c1=O	100
20	Cc1c(NCc2ccc(C(C)(C)C)cc2)oc2ccccc2c1=O	0
